Screening results as filed in PubChem.
Hits are enriched below; roughly 4.6% of the tested compounds scored in any of these assays.
TAAR1 ag: agonists of human TAAR1; activation, % at 3 µM; CHO RD-HGA16 TAAR1, Fluo-8 calcium fluorescence; vehicle wells 0%, saturating PEA agonist 100%; actives 0.99% (n = 360,000);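 active = activation above the mean activation of all test compounds in the run plus 3 SD, cut at about 38% in these data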
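System: CHO RD-HGA16 cells carrying human TAAR1 plus Gα16; Incubation: 17-24 h seeding, 75 min 37 °C dye, 30 min RT; Measured by: Fluo-8 fluorescence, 5 s baseline then 140 s kinetic read; Control set: DMSO and PEA EC100; Replication: single well for each compound.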
CHO parental Ca: counter-screen: ATP calcium response change in parental CHO cells; inhibition, % at 5.6 µM; AID 463079; actives 0.63% (n = 330,000); parental CHO-K1, ATP-induced calcium, Fluo-8 fluorescence;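 active = inhibition above that plate's mean sample inhibition plus 3 SD, cut at about 26% in these data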;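 note: 0% = ATP-challenged DMSO wells and 100% = DMSO wells without ATP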
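Material – parental CHO cells · Reagent – ATP stimulus · Compound – single nominal dose of 5.6 µM per compound · Detection – Fluo-8 fluorescence · Read-out basis – percent inhibition of calcium signal · Controls – ATP-challenged DMSO wells low, unchallenged DMSO wells high · Repeats – no replicates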
OX1R antag-1: blocks the human orexin 1 receptor; O43613; OX1R-expressing cells, FRET antagonist read-out; inhibition, % at 6.6 µM; actives 1.8% (n = 330,000); AID 485270; in the data active = inhibition mostly above about 38%, no sharp cut-off; inactive = mostly below about 40%;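 note: 0% = agonist challenge alone and 100% = reference antagonist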
Target sequence (O43613 whole entry, looked up): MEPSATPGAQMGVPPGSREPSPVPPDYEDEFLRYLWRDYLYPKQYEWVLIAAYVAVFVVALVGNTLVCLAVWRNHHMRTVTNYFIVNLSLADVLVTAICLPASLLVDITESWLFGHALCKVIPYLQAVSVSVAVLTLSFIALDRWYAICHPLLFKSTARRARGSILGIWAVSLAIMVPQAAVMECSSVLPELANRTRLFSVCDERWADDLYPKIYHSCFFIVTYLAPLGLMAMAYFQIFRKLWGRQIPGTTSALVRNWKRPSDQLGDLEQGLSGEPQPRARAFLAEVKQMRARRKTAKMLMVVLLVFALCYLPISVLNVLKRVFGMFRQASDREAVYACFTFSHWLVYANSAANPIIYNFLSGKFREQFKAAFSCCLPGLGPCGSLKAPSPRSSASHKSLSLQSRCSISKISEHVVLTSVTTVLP
GPR7 antag: human neuropeptides B/W receptor 1 antagonism; P48145; actives 1.1% (n = 290,000); GPR7-expressing cells, fluorescence antagonist assay; AID 1861; inhibition, % at 4.4 µM; in the data active = inhibition above about 16%, passing the limit was not always enough;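 note: cells stimulated with the agonist NPW; 0% = agonist with vehicle and 100% = vehicle without agonist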
Target sequence (P48145 whole entry, looked up): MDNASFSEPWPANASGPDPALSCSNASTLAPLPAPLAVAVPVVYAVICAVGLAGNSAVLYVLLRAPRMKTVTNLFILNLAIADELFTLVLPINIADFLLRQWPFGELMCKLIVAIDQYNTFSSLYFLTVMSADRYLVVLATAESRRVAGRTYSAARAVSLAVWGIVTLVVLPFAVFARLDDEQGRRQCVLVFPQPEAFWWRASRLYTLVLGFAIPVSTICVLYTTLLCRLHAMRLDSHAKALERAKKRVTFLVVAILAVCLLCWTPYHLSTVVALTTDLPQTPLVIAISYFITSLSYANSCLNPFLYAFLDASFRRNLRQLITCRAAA
TAAR1 antagonist: antagonists of human TAAR1; Q96RJ0; CHO RD-HGA16 TAAR1, Fluo-8 calcium fluorescence, antagonist; inhibition, % at 3 µM; actives 1.5% (n = 360,000); AID 624466;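 active = inhibition above a per-plate cutoff, the mean inhibition of test compounds on that plate plus 3 SD, cut at about 49% in these data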;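 note: 0% = DMSO plus EC80 beta-PEA response and 100% = DMSO alone without agonist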
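System: CHO RD-HGA16 cells bearing hTAAR1. Reagent: EC80 β-phenethylamine stimulus. Schedule: seeding 17-24 h prior, 75-min 37 °C, 30-min RT dye loading. Signal: Fluo-8 intracellular calcium dye fluorescence, real-time kinetic reads. Read-out: % inhibition from peak post-agonist over basal fluorescence ratio. Benchmarks: vehicle wells and EC80 agonist wells. Replicates: n of 1.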
OX1R antag-2: antagonists of human orexin 1 receptor; CHO/OX1R cells, Fluo-8 calcium fluorescence, orexin A; inhibition, % at 5 µM; actives 0.43% (n = 330,000); O43613;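 active = inhibition above its plate's threshold, mean inhibition of all tested compounds on the plate plus 3 SD, cut at about 37% in these data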;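 note: 0% = orexin A challenge wells and 100% = SB-334867-A antagonist wells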
TAAR1 ag conf: confirmation of human TAAR1 agonists | shares compounds with TAAR1 ag | CHO RD-HGA16 TAAR1, Fluo-8 calcium fluorescence; scaled: DMSO 0%, maximal phenethylamine 100% | activation, % at 3 µM | actives 82% (n = 2,400) | AID 651783;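 active = activation above a cutoff set at the run's mean compound activation plus 3 SD, cut at about 39% in these data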
Ga16 ag counter: counter-screen for TAAR1 agonists: nonselective agonists in parental cells | shares compounds with TAAR1 ag | CHO-Ga16 parental, Fluo-8 calcium fluorescence; normalized to maximal ATP response, DMSO zero | activation, % at 3 µM | actives 50% (n = 2,400) | AID 651787;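 active = activation above the run cutoff, the mean activation over all tested wells plus 3 SD, cut at about 12% in these data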;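 note: 0% = DMSO wells and 100% = maximal ATP response on the peak over basal ratio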
TAAR1 desens: counter-screen for human TAAR1 agonists: agonists that desensitize TAAR1; shares compounds with TAAR1 ag; AID 651951; inhibition, % at 3 µM; CHO RD-HGA16 hTAAR1, Fluo-8 calcium, beta-PEA response inhibition; actives 46% (n = 2,400);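 active = inhibition above the run cutoff, the mean inhibition of all test compounds plus 3 SD, cut at about 49% in these data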;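 note: beta-PEA stimulus applied at its EC80; loss of beta-PEA calcium signal after compound pretreatment read as receptor desensitization; 0% = DMSO with beta-PEA at EC80 and 100% = DMSO alone without agonist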
Ga16 antag count: nonselective Ga16 antagonist in TAAR1 agonist counter-screen. shares compounds with TAAR1 ag. inhibition, % at 3 µM. actives 39% (n = 2,400). CHO-Ga16 ATP-induced calcium, Fluo-8 fluorescence;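 active = inhibition above the plate's mean compound inhibition plus 3 SD, computed per plate, cut at about 22% in these data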;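 note: 0% = EC80 ATP with DMSO and 100% = DMSO wells without ATP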
* = called active by the depositor.

What do the screens show for `CC1(c2nc3ccccc3cc2C#N)OCCO1`?
TAAR1 ag: 6; TAAR1 antagonist: 2

What do the screens show for `CCOC(=O)[C@]12CCC=C1N(CCC1=CCCCC1)C(=O)[C@H](CC(=O)NCCc1ccccc1OC)C2`?
Ga16 ag counter: 1; Ga16 antag count: -9

What do the screens show for `COc1ccc(C(=O)NCCS(=O)(=O)NCCc2ccccc2)cc1`?
TAAR1 ag: 48*; CHO parental Ca: -25; OX1R antag-1: 6; TAAR1 antagonist: 16; OX1R antag-2: -14; TAAR1 ag conf: 72*; Ga16 ag counter: 2; TAAR1 desens: 33; Ga16 antag count: 6

What do the screens show for `CCOC(=O)[C@H]1[C@H]2COc3ccc(Br)cc3[C@@H]2N2C(=O)c3cc(OC)c(OC)cc3NC(=O)[C@@]12C`?
TAAR1 ag: 76*; CHO parental Ca: -6; OX1R antag-1: 25; TAAR1 antagonist: 27; OX1R antag-2: -11; TAAR1 ag conf: 101*; Ga16 ag counter: 44*; TAAR1 desens: 28; Ga16 antag count: 7

Results for O=C(O)C1CC(=O)N(CCc2ccccc2)C1 (centres undefined) ?
TAAR1 ag: 44*; CHO parental Ca: 0; OX1R antag-1: 0; GPR7 antag: -1; TAAR1 antagonist: 17; OX1R antag-2: -18; TAAR1 ag conf: 72*; Ga16 ag counter: 3; TAAR1 desens: 0; Ga16 antag count: 6

Results for O=C(/C=C/c1ccccc1)c1ccc(NC2=NCCCS2)cc1 ?
TAAR1 ag: 5; CHO parental Ca: 10; OX1R antag-1: 15; GPR7 antag: 8; TAAR1 antagonist: -10; OX1R antag-2: -7

How did O=C(CCC(=O)Nc1ccc(F)cc1)N/N=C/c1ccccc1O do in these assays?
TAAR1 ag: 54*; CHO parental Ca: -7; OX1R antag-1: 6; GPR7 antag: -1; TAAR1 antagonist: -8; OX1R antag-2: -4; TAAR1 ag conf: 72*; Ga16 ag counter: 5; TAAR1 desens: 48; Ga16 antag count: 11

What do the screens show for `CCCCCCc1cc2cc(-c3nnc(-c4ccccc4O)o3)c(=O)oc2cc1O`?
TAAR1 ag: 48*; CHO parental Ca: 8; OX1R antag-1: 11; GPR7 antag: 5; TAAR1 antagonist: 43; OX1R antag-2: 12; TAAR1 ag conf: 48*; Ga16 ag counter: 46*; TAAR1 desens: 59*; Ga16 antag count: 60*

Results for Nc1nc2ccc(Cl)cc2cc1C(=O)NCCCN1CCOCC1 ?
TAAR1 ag: 4; TAAR1 antagonist: -8

What do the screens show for `NC(=O)[C@@H]1CCCCNc2c(I)cc([N+](=O)[O-])cc2C(=O)N[C@@H](CCC(=O)O)C(=O)N[C@@H](CO)C(=O)N1`?
TAAR1 ag: 11; CHO parental Ca: -8; OX1R antag-1: 41; GPR7 antag: 0; TAAR1 antagonist: 16; OX1R antag-2: 0

What do the screens show for `CCCOC(=O)Cn1c(=O)c2cc3c(=O)n(CC(=O)OCCC)c(=O)c3cc2c1=O`?
TAAR1 ag: 53*; GPR7 antag: -3; TAAR1 antagonist: 12; TAAR1 ag conf: 6; Ga16 ag counter: 3; TAAR1 desens: -5; Ga16 antag count: 6

How did O=C(O)C1=C(C(=O)N2CCN(C(=O)c3ccco3)CC2)CCCC1 do in these assays?
TAAR1 ag: 43*; CHO parental Ca: 0; OX1R antag-1: 3; GPR7 antag: -15; TAAR1 antagonist: 13; OX1R antag-2: 8; TAAR1 ag conf: 52*; Ga16 ag counter: 2; TAAR1 desens: 16; Ga16 antag count: 6

What do the screens show for `O=C(O)Cc1ccc(NC(=O)COc2ccc3ccccc3c2)cc1`?
TAAR1 ag: 3; CHO parental Ca: -6; OX1R antag-1: -1; GPR7 antag: -10; TAAR1 antagonist: -1; OX1R antag-2: 5

How did Cn1cnnc1SCC(=O)Nc1ccc2nc(SCc3ccccc3)sc2c1 do in these assays?
TAAR1 ag: 44*; CHO parental Ca: -34; OX1R antag-1: 29; GPR7 antag: 25; TAAR1 antagonist: 2; OX1R antag-2: -34; TAAR1 ag conf: 48*; Ga16 ag counter: 21*; TAAR1 desens: 24; Ga16 antag count: 25*

Results for CC(C)Nc1ncnc2c1cnn2Cc1ccc(Cl)cc1 ?
TAAR1 ag: 5; CHO parental Ca: -9; OX1R antag-1: 7; GPR7 antag: 4; TAAR1 antagonist: 7; OX1R antag-2: -24

How did NC(=O)COc1ccc(-n2cnnn2)cc1 do in these assays?
TAAR1 ag: 1; CHO parental Ca: -5; OX1R antag-1: 20; GPR7 antag: -4; TAAR1 antagonist: -8; OX1R antag-2: -12

What do the screens show for `Cc1ccc(C(=O)c2cnc3ccccc3c2-c2ccccc2)cc1`?
TAAR1 ag: 11; CHO parental Ca: -19; OX1R antag-1: 26; GPR7 antag: 9; TAAR1 antagonist: 37; OX1R antag-2: -2

What do the screens show for `O=c1[nH]c2cc3c(cc2cc1CN(CCc1ccccc1)Cc1nnnn1CC1CCCO1)OCO3` (centres undefined)?
TAAR1 ag: 7; CHO parental Ca: -15; OX1R antag-1: 9; GPR7 antag: -13; TAAR1 antagonist: 7; OX1R antag-2: -12

Results for CC(C)C[C@H]1CN=C(Nc2ccccc2)N1CC1CCCCCC1 ?
TAAR1 ag: 49*; CHO parental Ca: -6; OX1R antag-1: 16; TAAR1 antagonist: 11; OX1R antag-2: -19; TAAR1 ag conf: 29; Ga16 ag counter: 16*; TAAR1 desens: 19; Ga16 antag count: 22*

How did CCOc1ccc(-c2c(C(=O)N/N=C/c3ccc(OC)cc3)nnn2-c2nonc2N)cc1 do in these assays?
TAAR1 ag: 51*; CHO parental Ca: -24; OX1R antag-1: 24; GPR7 antag: -10; TAAR1 antagonist: 5; OX1R antag-2: -18; TAAR1 ag conf: 47*; Ga16 ag counter: 23*; TAAR1 desens: 4; Ga16 antag count: 4
